Each structure is given as a SMILES string. This is one part of the list. The source made the active and inactive calls.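 The calls were made as follows: active = inhibition above the hit cutoff derived for the primary screen (cut at about 15% in these data); inactive = the rest.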

Broadly, the inhibition is the change of the read-out against control, counted positive when it falls.

Serine hydrolase RBBP9 (Homo sapiens), sequence (O75884 whole entry, looked up): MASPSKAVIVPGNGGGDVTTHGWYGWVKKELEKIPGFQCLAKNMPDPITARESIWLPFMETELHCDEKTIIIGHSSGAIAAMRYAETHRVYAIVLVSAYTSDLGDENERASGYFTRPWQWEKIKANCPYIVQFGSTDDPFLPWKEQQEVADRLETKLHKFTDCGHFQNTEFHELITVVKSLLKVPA

This experiment addresses Serine hydrolase RBBP9 (Homo sapiens) (UniProt O75884). The experiment can be described thus: human RBBP9 inhibitors, retest, confirmation, biochemical, fluorescence polarization, FP-Rh probe, triplicate (AID 1537).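 Also: 0% = RBBP9 with DMSO and 100% = wells lacking RBBP9 protein.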 The following applies: recombinant RBBP9, FP-Rh probe fluorescence polarization; at 7.94 µM; active compounds read high. The essentials: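 Signal: fluorescence polarization, excitation 525 nm, emission 598 nm / Material: RBBP9 serine hydrolase enzyme, human / Times: 30 min enzyme-compound preincubation at 25 °C, 45 min probe labelling / Replicates: triplicate wells per compound / Medium: Tris/NaCl buffer, pH 8.0, with Pluronic / Also added: FP-Rh probe / Doses: single compound dose, 7.94 µM final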
Background: In fluorescence polarisation assays a small probe gives low polarisation when free and higher when bound to something large.
Regarding `Cc1ccc(NC(=O)CN2CCC(C(N)=O)CC2)cc1[N+](=O)[O-]`, the inhibition is 2.36% (inactive).

Take `CCOc1ccc2[nH]c(=O)c(C(c3nnnn3CCOC)N3CCOCC3)cc2c1` (stereo not drawn): the inhibition was 1.76% (inactive).

With `C=CS(=O)c1sc(Cl)c(N2CCOCC2)c1[N+](=O)[O-]` (stereo not drawn), the inhibition was 34.7% (active).

On to `O=C(CCCC(=O)N(CC(=O)NC1CCCC1)Cc1ccccc1Cl)Nc1ccccn1`, for which the inhibition was 1.03% (inactive).

Consider `COc1ccc(NS(=O)(=O)c2cc(NC(=O)CC(=O)c3ccc([N+](=O)[O-])cc3)ccc2C)cc1`, for which the inhibition is -3.45% (inactive).

Regarding `Cc1cc([N+](=O)[O-])nn1Cc1ccc(F)cc1`, the inhibition was 11.8% (inactive).

For `O=c1[nH]n(-c2ccc([N+](=O)[O-])cc2)c(=O)c2ccccc12`, the inhibition was 20.4% (active).

Turning to `COCCN(Cc1nc(-c2ccc(C(F)(F)F)cc2)no1)C(C)C`, the inhibition was 1.94% (inactive).

Take `Cn1sc(=O)c2cc(S(=O)(=O)NC3CC3)ccc21`: the inhibition is 26.9% (active).

`CCc1ccccc1NC1c2ccccc2C(=O)N1c1cccnc1` (stereo not drawn): the inhibition is 3.9% (inactive).

As to `CCC(=O)N1CCCc2ccccc21`, the inhibition was 0.8% (inactive).

Take `CC1=NOC(=O)/C1=C\c1ccccc1`: the inhibition is 4.74% (inactive).

Regarding `COc1cccc(NC(=O)c2ccc3c(SCC(=O)O)c4c(nc3c2)CCCC4)c1`, the inhibition is 6.99% (inactive).

For `CC(C)OCCCNC(=O)CNC(=O)c1cccs1`, the inhibition is 11% (inactive).

Regarding `CCN(CC)C(=O)N1CCN(C(=O)c2ccc(C)cn2)CC1`, the inhibition is 9.27% (inactive).

As for `Oc1ccc(N=Cc2sc3ccccc3c2Cl)cc1`, the inhibition is 12.5% (inactive).

As to `O=[N+]([O-])c1c(NCCO)cc(Sc2nc3ccccc3s2)c2nonc12`, the inhibition is 45.7% (active).

Take `Nn1c(Cc2cccc3ccccc23)nnc1SCC(=O)N1CC(=O)Nc2ccccc21`: the inhibition is 6.4% (inactive).

Take `COc1ccc(N2C(=O)C3CCCN3C2c2cc(OC)c(OC)cc2OC)cc1` (stereo not drawn): the inhibition was 3.25% (inactive).

On to `C/C(=N/Nc1nc(-c2ccccc2)c(CC(=O)O)s1)c1ccccc1`, for which the inhibition was 31.2% (active).

Turning to `O=C1C=CC(=O)N1c1ccc(N2CCCCC2)cc1`, the inhibition was 25.9% (active).

Consider `COc1cc(/C=N/NC(=O)Nc2ccccc2)ccc1OCCOc1ccccc1C`, for which the inhibition is 0.38% (inactive).

Consider `CCC(=O)c1ccc(OCC(O)CN2CCN(c3cccc(C(F)(F)F)c3)CC2)cc1` (stereo not drawn), for which the inhibition was 7.26% (inactive).

`COc1cc(C2C(C(=O)OCCC#N)=C(C)NC3=C2S(=O)(=O)c2ccccc23)cc(OC)c1OC` (stereo not drawn): the inhibition is 1.17% (inactive).

With `COc1ccc2c(c1)C(C)=CC(C)(C)N2C(=O)Nc1ccccc1`, the inhibition was 2.49% (inactive).

As to `Cc1cc(F)ccc1S(=O)(=O)N1CCCOC1CNC(=O)C(=O)NCCC1=CCCCC1` (stereo not drawn), the inhibition is 10.6% (inactive).

Consider `COc1ccc(-n2nnnc2SCc2nc(N)nc(N3CCOCC3)n2)cc1`, for which the inhibition is 3.53% (inactive).

Take `Cc1ccnc(-n2sc3ccccc3c2=O)n1`: the inhibition is 72.8% (active).

(Values after PubChem BioAssay AID1537 (The Scripps Research Institute Molecular Screening Center, 2009).)
